Activity calls are given as the source filed them. The calls are words filed in the database; no cut-off is given here.
Key:
A2780 [1] = experiment: (§1) Inhibition of cellular uptake of fluorescent glucose 2-NBDG in human A2780 cells at 50 uM incubated for 20 mins by flow cytometry; type: functional
In short: (§2)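 A2780 cells held 12 h in glucose-free medium. They were then coincubated for 20 min with compound (50 μM) and 2-NBDG (100 μM) in growth medium with 1 g/L D-glucose. 2-NBDG uptake was read as flow-cytometric fluorescence, with phloretin (50 μM) as positive control. Triplicate, mean ± standard deviation.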

A2780 [2] = experiment: Induction of apoptosis in human A2780 cells assessed as early apoptosis level at 20 uM incubated for 48 hrs by PI and FITC-Annexin V staining based flow cytometry; type: functional
In short: (§3)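 A2780 cells exposed to compound (20 μM) for 48 h. Cells then stained with FITC-Annexin V and propidium iodide and analysed by flow cytometry for early and late apoptotic fractions. Triplicate, mean ± standard deviation.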

A2780 [3] = experiment: Induction of apoptosis in human A2780 cells assessed as late apoptosis level at 20 uM incubated for 48 hrs by PI and FITC-Annexin V staining based flow cytometry; type: functional; in short: as §3
MDA-MB-231 [4] = experiment: Antiproliferative activity against human MDA-MB-231 cells incubated for 72 hrs by MTT assay; type: functional, cell-based; details: MDA-MB-231, 72 h
In short: (§4)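 MTT assay after 72 h continuous exposure in MDA-MB-231 breast and A2780 ovarian cancer cells and MRC-5 normal lung fibroblasts. IC50 taken from the resulting dose–response.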

[5] = Antiproliferative activity against human MRC5 cells incubated for 72 hrs by MTT assay; type: toxicity, cell-based; in short: as §4
A2780 [6] = experiment: Antiproliferative activity against human A2780 cells incubated for 72 hrs by MTT assay; type: functional, cell-based; details: A2780, 72 h; in short: as §4
MDA-MB-231 [7] = experiment: Antiproliferative activity against human MDA-MB-231 cells ectopically overexpressing GLUT1 incubated for 72 hrs by MTT assay relative to normal cells; type: functional, cell-based
In short: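 MDA-MB-231 derivative line transduced to overexpress GLUT1 is compared with an isogenic control line transduced with the same vector expressing Turbo-635 fluorescent protein. GLUT1 levels were checked by Western blot. IC50 from MTT after 72 h. Triplicate, mean ± standard deviation.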

[8] = as §1; type: functional; set-up: scale not given: the % may be the effect or the level left; in short: as §2
[9] = Induction of intracellular iron sequestration in human A2780 cells at 20 uM by calcein based fluorescence assay
A2780 [10] = experiment: Antiproliferative activity against human A2780 cells incubated for 72 hrs in presence of 12.5 uM GLUT1 inhibitor phloretin by MTT assay; type: functional, cell-based
In short: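 A2780 cells given test compound together with the GLUT1 inhibitor phloretin (12.5 μM) for 72 h. Read-out by MTT, giving IC50. Triplicate runs, reported as mean ± standard deviation.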

[11] = Ratio of IC50 for antiproliferative activity against human A2780 cells incubated for 72 hrs in presence of 12.5 uM GLUT1 inhibitor phloretin by MTT assay to IC50 antiproliferative activity against human A2780 cells incubated for 72 hrs in absence of 12.5 uM GLUT1 inhibitor phloretin by MTT assay; type: functional
In short: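 A2780 ovarian cancer cells were treated for 72 h with compound, either alone or coincubated with the GLUT1 inhibitor phloretin at 12.5 μM. Viability was read by MTT assay. IC50 values were determined in triplicate under each condition and reported as averages ± standard deviation. The value is the IC50 with phloretin relative to the IC50 without it.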

| IC50 (MDA-MB-231 [4]) | IC50 (A2780 [6]) | Compound | inhibition (A2780 [1]) | Activity (A2780 [2]) | Activity (A2780 [3]) | IC50 at 72 h [5] | Activity (MDA-MB-231 [7]) | Activity [8] | Activity [9] | inhibition (A2780 [10]) | Ratio IC50 [11] |
| --- | --- | --- | --- | --- | --- | --- | --- | --- | --- | --- | --- |
|  |  | O=C(CCc1ccc(O)cc1)c1c(O)cc(O)cc1O | Active |  |  |  |  |  |  |  |  |
|  |  | O=C(N/N=C/c1ccccc1O)c1ccncc1 [SALINAZID] |  | 7.8% | 38% |  |  |  |  |  |  |
| 6.1 µM | 3.5 µM | CC(=O)N(O)CCCCCNC(=O)CCC(=O)N(O)CCCCCNC(=O)CCC(=O)N(O)CCCCCN [DEFEROXAMINE] |  |  |  | 9 µM |  |  |  |  |  |
| 17 µM | 5.2 µM | O=C(CCSSc1ccccc1/C=N/NC(=O)c1ccccc1)OC[C@H]1OC(O)[C@H](O)[C@@H](O)[C@@H]1O (stereo partly drawn) |  | 5% |  | 26 µM | Active | >20% | 20% |  |  |
| 12 µM | 2.1 µM | COC(=O)CCSSc1ccccc1/C=N/NC(=O)c1ccccc1 |  | 5% |  | 12 µM | Active |  | 20% | Active |  |
|  |  | OC[C@H]1OC(O)C[C@@H](O)[C@@H]1O (stereo partly drawn) |  | 3.6% | 3.4% |  |  |  |  |  |  |
| 17 µM | 5.3 µM | O=C(CCSSc1ccccc1/C=N/NC(=O)c1ccccc1)N[C@H]1C(O)O[C@H](CO)[C@@H](O)[C@@H]1O (stereo partly drawn) |  | 5% |  | 33 µM | Active | >20% | 20% |  |  |
| 22 µM | 2.5 µM | O=C(CCSSc1ccccc1/C=N/NC(=O)c1ccccc1)OC[C@H]1OC(O)C[C@@H](O)[C@@H]1O (stereo partly drawn) |  | 5% | 20% | 29 µM | Active | >20% | 20% |  | >5 |

— ChEMBL document CHEMBL5143761, “Aroylhydrazone Glycoconjugate Prochelators Exploit Glucose Transporter 1 (GLUT1) to Target Iron in Cancer Cells” (ACS Med Chem Lett, 2022)
